Consider 15 molecules from ChEMBL document CHEMBL1909494, “Synthesis and structure-activity relationship studies of 4-arylthiosemicarbazides as topoisomerase IV inhibitors with Gram-positive antibacterial activity. Search for molecular basis of antibacterial activity of thiosemicarbazides” (Eur J Med Chem, 2011).

The test system of test [1] is Staphylococcus aureus. As to the kind of experiment: Antibacterial activity against Staphylococcus aureus ATCC 25923 by agar dilution method. In kind it is functional. (Agar dilution tests growth on a series of plates holding different concentrations.)
The test system of test [2] is Staphylococcus aureus. The experiment in a line: Antibacterial activity against Staphylococcus aureus ATCC 6538 by agar dilution method. In kind it is functional.
In test [3] the test system is Staphylococcus aureus. The experiment in a line: Antibacterial activity against Staphylococcus aureus ATCC 29213 by agar dilution method. It counts as functional.
The test system of test [4] is Staphylococcus aureus. As to the kind of experiment: Antibacterial activity against Staphylococcus aureus NCTC 4163 by agar dilution method. It counts as functional.
Test [5] deals with Staphylococcus epidermidis. As to the kind of experiment: Antibacterial activity against Staphylococcus epidermidis ATCC 12228 by agar dilution method. It counts as functional.
A further test has as its system Bacillus subtilis. The experiment in a line: Antibacterial activity against Bacillus subtilis ATCC 6633 by agar dilution method. In kind it is functional.
A further test relates to Bacillus cereus. The experiment in a line: Antibacterial activity against Bacillus cereus ATCC 11778 by agar dilution method. It counts as functional.
For test [6], the system named is Micrococcus luteus. The experiment in a line: Antibacterial activity against Micrococcus luteus ATCC 9341 by agar dilution method. It counts as functional.
For test [7], the system named is Micrococcus luteus. As to the kind of experiment: Antibacterial activity against Micrococcus luteus ATCC 10240 by agar dilution method. It counts as functional.
The nature of test [8]: (§1) Inhibition of Staphylococcus aureus topoisomerase 4 assessed as inhibition of decatenation of kDNA after 1 hr by agarose gel electrophoresis. An outline of the steps:
(§2)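 kDNA was incubated with 1 unit of topoisomerase IV in decatenation assay buffer with varying compound concentrations at 37 °C for 1 h. Reactions were stopped with 2x STOP buffer plus chloroform/iso-amyl alcohol and run on a 1% agarose gel in TAE for 1.5 h at 80 V, then stained with ethidium bromide. IC50 was the concentration preventing 50% conversion of kDNA to decatenated minicircles, derived from gel densitometry.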

The target of test [9] is DNA gyrase (Staphylococcus aureus) (UniProt P0A0K8+P20831). As to the kind of experiment: Inhibition of Staphylococcus aureus gyrase using […] DNA as substrate after 1 hr by agarose gel electrophoresis. It counts as protein-complex assay. To be noted: in the assay text read “relaxed” for “supercoiled”. An outline of the steps:
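The enzyme was incubated in the manufacturer's supercoiling assay buffer with varying compound concentrations at 37 °C for 1 h. Samples were run on a 1% agarose gel in TAE for 3 h at 50 V, stained with ethidium bromide and viewed under UV.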

The subject of test [10] is Staphylococcus aureus. The test is described as §1. In a few lines:
as §2

SMILES strings stand for the structures. Converted amounts (≈) assume the structure as drawn. The source made the active and inactive calls. No cut-off for these calls is given here.

DNA gyrase (Staphylococcus aureus), sequence (P0A0K8 2-644 limits assumed): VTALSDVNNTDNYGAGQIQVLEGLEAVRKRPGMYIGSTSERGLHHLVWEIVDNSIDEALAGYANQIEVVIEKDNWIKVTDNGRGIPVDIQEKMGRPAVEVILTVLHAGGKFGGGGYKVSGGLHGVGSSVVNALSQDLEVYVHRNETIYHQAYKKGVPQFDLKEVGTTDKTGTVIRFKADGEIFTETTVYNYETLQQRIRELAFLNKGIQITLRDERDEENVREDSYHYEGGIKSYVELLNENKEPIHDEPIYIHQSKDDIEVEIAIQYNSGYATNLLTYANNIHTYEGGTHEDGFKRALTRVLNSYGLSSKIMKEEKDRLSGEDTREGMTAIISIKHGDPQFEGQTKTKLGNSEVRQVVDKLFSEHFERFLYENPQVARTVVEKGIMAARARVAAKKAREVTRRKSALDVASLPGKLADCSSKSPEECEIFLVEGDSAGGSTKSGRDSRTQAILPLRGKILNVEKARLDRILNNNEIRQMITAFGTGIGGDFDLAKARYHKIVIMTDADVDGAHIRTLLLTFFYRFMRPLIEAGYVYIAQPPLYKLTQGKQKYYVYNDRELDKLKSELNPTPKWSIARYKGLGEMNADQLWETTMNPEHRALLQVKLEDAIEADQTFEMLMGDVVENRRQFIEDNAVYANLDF
DNA gyrase (Staphylococcus aureus), sequence (P20831 whole entry partner): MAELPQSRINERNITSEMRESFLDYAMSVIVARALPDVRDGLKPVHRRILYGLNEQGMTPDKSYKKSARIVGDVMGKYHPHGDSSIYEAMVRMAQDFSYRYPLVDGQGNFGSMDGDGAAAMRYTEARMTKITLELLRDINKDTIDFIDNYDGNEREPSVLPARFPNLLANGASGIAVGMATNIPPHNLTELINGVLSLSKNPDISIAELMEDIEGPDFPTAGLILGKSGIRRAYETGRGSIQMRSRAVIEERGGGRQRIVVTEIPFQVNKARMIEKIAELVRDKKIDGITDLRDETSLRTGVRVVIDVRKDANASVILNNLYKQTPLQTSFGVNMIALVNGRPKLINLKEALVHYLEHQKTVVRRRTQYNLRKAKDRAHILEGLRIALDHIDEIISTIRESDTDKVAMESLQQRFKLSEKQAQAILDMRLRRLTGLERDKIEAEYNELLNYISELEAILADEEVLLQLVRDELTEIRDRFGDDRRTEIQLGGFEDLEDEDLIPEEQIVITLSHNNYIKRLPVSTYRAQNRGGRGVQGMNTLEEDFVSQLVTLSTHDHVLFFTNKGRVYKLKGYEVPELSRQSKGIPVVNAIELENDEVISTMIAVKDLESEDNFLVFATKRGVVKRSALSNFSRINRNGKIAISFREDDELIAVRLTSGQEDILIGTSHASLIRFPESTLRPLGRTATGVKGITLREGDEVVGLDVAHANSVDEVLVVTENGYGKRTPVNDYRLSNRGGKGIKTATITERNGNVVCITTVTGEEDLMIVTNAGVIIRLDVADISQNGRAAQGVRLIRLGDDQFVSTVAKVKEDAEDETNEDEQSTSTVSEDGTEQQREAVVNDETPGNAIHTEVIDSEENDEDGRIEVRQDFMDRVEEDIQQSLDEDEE

As to `Cc1nnsc1C(=O)NNC(=S)Nc1ccc(Cl)cc1Cl`, the minimum inhibitory concentration (MIC) (against Staphylococcus aureus [1]; against Staphylococcus aureus [2]; against Staphylococcus aureus [3]; with Staphylococcus aureus [4]; in test [5]; in the test with Bacillus subtilis) was 100 mg/L (≈ 276 µM) each time. Also, the MIC with Bacillus cereus, against Micrococcus luteus [6] and in the test on Micrococcus luteus [7] was 100 mg/L (≈ 276 µM) in each case.

Consider `Cc1nnsc1C(=O)NNC(=S)Nc1ccccc1`, for which the minimum inhibitory concentration (MIC) (against Staphylococcus aureus [1]; in the test with Staphylococcus aureus [2]; in the test on Staphylococcus aureus [3]; against Staphylococcus aureus [4]; in [5]; with Bacillus subtilis) was 400 mg/L (≈ 1360 µM) throughout. Also, the MIC stood at 400 mg/L (≈ 1360 µM) in the test on Bacillus cereus, 100 mg/L (≈ 341 µM) with Micrococcus luteus [6] and 200 mg/L (≈ 682 µM) against Micrococcus luteus [7].

As for `O=C(NNC(=S)Nc1ccc(F)cc1)c1cc2ccccc2[nH]1`, the MIC (against Staphylococcus aureus [1]; with Staphylococcus aureus [2]; in the test with Staphylococcus aureus [3]; with Staphylococcus aureus [4]; in [5]; against Bacillus subtilis) was 100 mg/L (≈ 305 µM) in each case. Also, the MIC in the test on Bacillus cereus is 100 mg/L (≈ 305 µM); in the test with Micrococcus luteus [6], 50 mg/L (≈ 152 µM); with Micrococcus luteus [7] it was 25 mg/L (≈ 76.1 µM).

For `O=C(NNC(=S)Nc1ccccc1Br)c1cc2ccccc2[nH]1`, the MIC against Staphylococcus aureus [1] worked out at 100 mg/L (≈ 257 µM); against Staphylococcus aureus [2], 200 mg/L (≈ 514 µM); in the test on Staphylococcus aureus [3], 100 mg/L (≈ 257 µM); with Staphylococcus aureus [4], 200 mg/L (≈ 514 µM); in test [5] it was 200 mg/L (≈ 514 µM); against Bacillus subtilis, 200 mg/L (≈ 514 µM). The MIC against Bacillus cereus was 200 mg/L (≈ 514 µM); against Micrococcus luteus [6], 100 mg/L (≈ 257 µM); in the test with Micrococcus luteus [7], 100 mg/L (≈ 257 µM).

In the case of `O=C(NNC(=S)Nc1ccc([N+](=O)[O-])cc1)c1cc2ccccc2[nH]1`, the MIC (in the test on Staphylococcus aureus [1]; with Staphylococcus aureus [2]; with Staphylococcus aureus [3]; in the test on Staphylococcus aureus [4]; in [5]; against Bacillus subtilis) was 50 mg/L (≈ 141 µM) throughout. The minimum inhibitory concentration (MIC) in the test with Bacillus cereus, in the test with Micrococcus luteus [6] and in the test on Micrococcus luteus [7] was 50 mg/L (≈ 141 µM) throughout. Also, in [8], the half-maximal inhibitory concentration (IC50) came out at 14 µM.

Regarding `Cc1nnsc1C(=O)NNC(=S)Nc1ccc(F)cc1`, the MIC in the test on Staphylococcus aureus [1] was 200 mg/L (≈ 642 µM); in the test with Staphylococcus aureus [2] it was 400 mg/L (≈ 1280 µM); against Staphylococcus aureus [3], 400 mg/L (≈ 1280 µM); against Staphylococcus aureus [4], 400 mg/L (≈ 1280 µM); in test [5], 200 mg/L (≈ 642 µM); in the test on Bacillus subtilis it was 200 mg/L (≈ 642 µM). Moreover, the MIC against Bacillus cereus is 200 mg/L (≈ 642 µM); with Micrococcus luteus [6], 100 mg/L (≈ 321 µM); in the test with Micrococcus luteus [7] it was 100 mg/L (≈ 321 µM).

Consider `Cc1nnsc1C(=O)NNC(=S)Nc1ccc([N+](=O)[O-])cc1`, for which the MIC was found to be 100 mg/L (≈ 296 µM) against Staphylococcus aureus [1]; 100 mg/L (≈ 296 µM) against Staphylococcus aureus [2]; 200 mg/L (≈ 591 µM) in the test on Staphylococcus aureus [3]; 100 mg/L (≈ 296 µM) in the test on Staphylococcus aureus [4]; 100 mg/L (≈ 296 µM) in test [5]; 100 mg/L (≈ 296 µM) against Bacillus subtilis. Further, the results for the MIC against Bacillus cereus, with Micrococcus luteus [6] and in the test with Micrococcus luteus [7] were 100 mg/L (≈ 296 µM), 100 mg/L (≈ 296 µM) and 50 mg/L (≈ 148 µM), respectively. Also, the inhibition entry (in test [9]; in the test with Staphylococcus aureus [10]) was “inactive” each time.

Regarding `Cc1nnsc1C(=O)NNC(=S)Nc1cc(F)ccc1F`, the MIC with Staphylococcus aureus [1] worked out at 200 mg/L (≈ 607 µM); with Staphylococcus aureus [2], 400 mg/L (≈ 1210 µM); against Staphylococcus aureus [3], 400 mg/L (≈ 1210 µM); against Staphylococcus aureus [4], 400 mg/L (≈ 1210 µM); in test [5], 400 mg/L (≈ 1210 µM); against Bacillus subtilis it was 200 mg/L (≈ 607 µM). The MIC stood at 400 mg/L (≈ 1210 µM) in the test with Bacillus cereus, 100 mg/L (≈ 304 µM) in the test with Micrococcus luteus [6] and 200 mg/L (≈ 607 µM) with Micrococcus luteus [7].

For the molecule `O=C(NNC(=S)Nc1ccccc1F)c1cc2ccccc2[nH]1`, the MIC stood at 100 mg/L (≈ 305 µM) in the test with Staphylococcus aureus [1]; 200 mg/L (≈ 609 µM) in the test with Staphylococcus aureus [2]; 200 mg/L (≈ 609 µM) against Staphylococcus aureus [3]; 200 mg/L (≈ 609 µM) in the test with Staphylococcus aureus [4]; 200 mg/L (≈ 609 µM) in test [5]; 100 mg/L (≈ 305 µM) against Bacillus subtilis. Moreover, the results for the MIC in the test with Bacillus cereus, against Micrococcus luteus [6] and against Micrococcus luteus [7] were 200 mg/L (≈ 609 µM), 100 mg/L (≈ 305 µM) and 100 mg/L (≈ 305 µM), respectively.

Consider `Cc1nnsc1C(=O)NNC(=S)Nc1ccccc1C(F)(F)F`, for which the MIC in the test with Staphylococcus aureus [1] worked out at 50 mg/L (≈ 138 µM); against Staphylococcus aureus [2], 400 mg/L (≈ 1110 µM); with Staphylococcus aureus [3] it was 200 mg/L (≈ 553 µM); in the test on Staphylococcus aureus [4], 100 mg/L (≈ 277 µM); in test [5], 200 mg/L (≈ 553 µM); in the test on Bacillus subtilis, 200 mg/L (≈ 553 µM). In addition, the MIC is 400 mg/L (≈ 1110 µM) with Bacillus cereus, 200 mg/L (≈ 553 µM) in the test with Micrococcus luteus [6] and 200 mg/L (≈ 553 µM) in the test with Micrococcus luteus [7].

Regarding `Cc1nnsc1C(=O)NNC(=S)Nc1cccc(F)c1`, the MIC in the test on Staphylococcus aureus [1] came to 200 mg/L (≈ 642 µM); in the test on Staphylococcus aureus [2], 400 mg/L (≈ 1280 µM); with Staphylococcus aureus [3] it was 400 mg/L (≈ 1280 µM); in the test with Staphylococcus aureus [4], 200 mg/L (≈ 642 µM); in test [5], 400 mg/L (≈ 1280 µM); in the test on Bacillus subtilis it was 400 mg/L (≈ 1280 µM). Besides, the MIC against Bacillus cereus was found to be 400 mg/L (≈ 1280 µM); against Micrococcus luteus [6], 200 mg/L (≈ 642 µM); in the test on Micrococcus luteus [7] it was 100 mg/L (≈ 321 µM).

For the molecule `Cc1nnsc1C(=O)NNC(=S)Nc1ccc(Cl)cc1`, the MIC is 50 mg/L (≈ 153 µM) in the test with Staphylococcus aureus [1]; 100 mg/L (≈ 305 µM) in the test on Staphylococcus aureus [2]; 50 mg/L (≈ 153 µM) against Staphylococcus aureus [3]; 100 mg/L (≈ 305 µM) against Staphylococcus aureus [4]; 50 mg/L (≈ 153 µM) in test [5]; 50 mg/L (≈ 153 µM) against Bacillus subtilis. Also, the MIC in the test with Bacillus cereus came out at 50 mg/L (≈ 153 µM); in the test on Micrococcus luteus [6], 100 mg/L (≈ 305 µM); against Micrococcus luteus [7] it was 50 mg/L (≈ 153 µM).

As to `O=C(O)c1cn(C2CC2)c2cc(N3CCNCC3)c(F)cc2c1=O` [CIPROFLOXACIN], the MIC against Staphylococcus aureus [1] was 0.5 mg/L (≈ 1.51 µM); with Staphylococcus aureus [2] it was 0.5 mg/L (≈ 1.51 µM); with Staphylococcus aureus [3], 0.5 mg/L (≈ 1.51 µM); against Staphylococcus aureus [4] it was 0.5 mg/L (≈ 1.51 µM); in [5] it was 0.5 mg/L (≈ 1.51 µM); with Bacillus subtilis, less than 0.125 mg/L. Further, the figures for the MIC against Bacillus cereus, with Micrococcus luteus [6] and in the test with Micrococcus luteus [7] were 1 mg/L (≈ 3.02 µM), 4 mg/L (≈ 12.1 µM) and 2 mg/L (≈ 6.04 µM), respectively.

For `O=C(NNC(=S)Nc1ccc(F)cc1F)c1cc2ccccc2[nH]1`, the MIC is 100 mg/L (≈ 289 µM) with Staphylococcus aureus [1]; 100 mg/L (≈ 289 µM) in the test with Staphylococcus aureus [2]; 200 mg/L (≈ 577 µM) in the test on Staphylococcus aureus [3]; 100 mg/L (≈ 289 µM) with Staphylococcus aureus [4]; 100 mg/L (≈ 289 µM) in test [5]; 100 mg/L (≈ 289 µM) in the test with Bacillus subtilis. The minimum inhibitory concentration (MIC) against Bacillus cereus amounted to 100 mg/L (≈ 289 µM); against Micrococcus luteus [6], 100 mg/L (≈ 289 µM); against Micrococcus luteus [7], 25 mg/L (≈ 72.2 µM). The IC50 in test [8] turned out to be 295 µM.

For the molecule `Cc1nnsc1C(=O)NNC(=S)Nc1ccc(Br)cc1`, the MIC was 100 mg/L (≈ 269 µM) with Staphylococcus aureus [1]; 200 mg/L (≈ 537 µM) with Staphylococcus aureus [2]; 200 mg/L (≈ 537 µM) against Staphylococcus aureus [3]; 200 mg/L (≈ 537 µM) in the test on Staphylococcus aureus [4]; 200 mg/L (≈ 537 µM) in [5]; 100 mg/L (≈ 269 µM) in the test with Bacillus subtilis. The values for the minimal inhibitory concentration (MIC) against Bacillus cereus, in the test with Micrococcus luteus [6] and in the test on Micrococcus luteus [7] were 100 mg/L (≈ 269 µM), 50 mg/L (≈ 134 µM) and 100 mg/L (≈ 269 µM), respectively. For the same molecule, the IC50 in test [8] came to 403 µM.

Usually MIC stands for the least concentration at which growth counts as inhibited. The term IC50 denotes the midpoint of a concentration-inhibition curve.
